Experimental data from different studies.
Lines come from different studies, so protocols differ.
M-phase phosphoprotein 8 chromodomain: M-phase phosphoprotein 8, chromodomain (Homo sapiens, UniProt Q99549)
ESR1: Estrogen receptor (ESR1, Homo sapiens, UniProt P03372)

The IC50 of `CCN(CCCC[C@H](NC(=O)[C@H](CC(C)C)NC(=O)[C@H](C)NC(=O)[C@H](Cc1ccccc1)NC(=O)c1ccc(Br)c(N)c1)C(=O)N[C@@H](CO)C(N)=O)C(C)C` is reported as 0.29 µM (M-phase phosphoprotein 8 chromodomain; cell-free assay, TR-FRET).
For `Clc1ccc(Cl)c(-c2ccccc2Cl)c1`, the EC50 was 9 µM (ESR1; reporter gene, agonist, luciferase).
`CCN(CCCC[C@H](NC(=O)[C@H](CC(C)C)NC(=O)[C@H](C)NC(=O)[C@H](Cc1c(F)c(F)c(F)c(F)c1F)NC(=O)c1cccnc1)C(=O)N[C@@H](CO)C(N)=O)C(C)C` gave an IC50 of 1.6 µM (M-phase phosphoprotein 8 chromodomain; cell-free assay, TR-FRET).
The EC50 of `Oc1ccc(-c2ccc(Cl)cc2)c(Cl)c1` is reported as 0.1 µM (ESR1; reporter gene, agonist, luciferase).
The Kd of `N[C@@H](Cc1ccc(O)cc1)C(=O)O` is reported as over 1200 µM (Iodotyrosine deiodinase (Haliscomenobacter hydrossis, UniProt F4KU78); binding, fluorescence).
For `CCCC[C@@H](NC(=O)[C@@H](N)Cc1c(C)cc(O)cc1C)C(=O)NCC(=O)N[C@@H](Cc1ccc(F)cc1)C(=O)N(C)CCC[C@@]1(c2ccc(F)cc2)OCc2cc(C#N)ccc21`, the Ki was 0.28 µM (Alpha-2C adrenergic receptor (ADRA2C, Homo sapiens, UniProt P18825); ligand displacement, radioligand).
The IC50 of `CC[N+](C)(C)c1cccc(O)c1` is reported as 1.18 µM (AChE (Phlebotomus papatasi, UniProt M1F887); enzyme activity, inhibitor).
The EC50 of `O=C1C[C@@H](c2ccc(O)cc2)Oc2cc(O)ccc21` is reported as 0.681 µM (ESR1; reporter gene, agonist, luciferase).
`CCN(CCCC[C@H](NC(=O)[C@H](CC(C)C)NC(=O)[C@H](C)NC(=O)[C@H](Cc1ccccc1)NC(=O)c1ccncc1)C(=O)N[C@@H](CO)C(N)=O)C(C)C` gave an IC50 of 0.99 µM (M-phase phosphoprotein 8 chromodomain; cell-free assay, TR-FRET).
For `C[C@H]1CCC[C@H](O)CCC/C=C/c2cc(O)cc(O)c2C(=O)O1`, the EC50 was 0.00013 µM (ESR1; reporter gene, agonist, luciferase).
`Clc1ccc(-c2ccc(Cl)cc2Cl)cc1` gave an EC50 of 27 µM (ESR1; reporter gene, agonist, luciferase).
The IC50 of `CCN(CCCC[C@H](NC(=O)[C@H](CC(C)C)NC(=O)[C@H](C)NC(=O)[C@H](Cc1cccnc1)NC(=O)c1cccnc1)C(=O)N[C@@H](CO)C(N)=O)C(C)C` is reported as 1.8 µM (M-phase phosphoprotein 8 chromodomain; cell-free assay, TR-FRET).
With `CCCCCNC(=N)N/N=C/c1c[nH]c2ccc(OC)cc12` the EC50 was 18 µM (5-hydroxytryptamine receptor 1A (HTR1A, Homo sapiens, UniProt P08908); calcium signal, agonist, fluorescence).
For `O=C(CCCc1ccccc1)OC(CCN1CCN(CCCN(c2ccc(F)cc2)c2ccc(F)cc2)CC1)c1ccccc1` (centres unmarked), the Ki was over 10 µM (Norepinephrine transporter (Slc6a2, Rattus norvegicus, UniProt Q9WTR4); ligand displacement, radioligand).
